Results: ChEMBL document CHEMBL3272012, “5-(Tetradecyloxy)-2-furancarboxylic acid and related hypolipidemic fatty acid-like alkyloxyarylcarboxylic acids” (J Med Chem, 1977)

Tests used:
[1] = test system: Rattus norvegicus; assay: Hypolipidemic activity in Wistar rat assessed as reduction in plasma cholesterol level at 439 umol/kg/day administered through diet for 4 days; type: functional; settings: 96 h
In short: (§1)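 Young male Wistar rats, 170-190 g initial weight, groups of six, given compound mixed thoroughly into Purina Lab Chow ad libitum for 4 or 10 days as stated. Daily dose calculated from food consumption and body weight. Bled by cardiac puncture at end of treatment; plasma cholesterol measured by automated procedure. Expressed as percent reduction versus simultaneous untreated control group; Student's t test.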

[2] = test system: Rattus norvegicus; assay: Hypolipidemic activity in Wistar rat assessed as reduction in plasma triglyceride level at 439 umol/kg/day administered through diet for 4 days; type: functional; settings: 96 h
In short: (§2)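 Young male Wistar rats (initial weight 170-190 g), groups of six, fed compound mixed into Purina Lab Chow ad libitum for 4 or 10 days; daily dose calculated from food consumption and body weight. Bled by cardiac puncture; plasma cholesterol and triglycerides by automated procedures; percent reduction versus simultaneous untreated controls, Student's t test.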

[3] = test system: Rattus norvegicus; assay: Increase in liver weight in Wistar rat at 439 umol/kg/day administered through diet for 4 days; type: ADME, organism-based; settings: in vivo, po, 96 h
In short: (§3)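 Male Wistar rats (170-190 g initial), groups of six, dosed via diet ad libitum for 4 or 10 days, daily dose from food consumption. Liver wet weight measured, expressed as g/100 g final body weight, compared with untreated controls run simultaneously.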

[4] = test system: Rattus norvegicus; assay: Hypolipidemic activity in Wistar rat assessed as reduction in plasma triglyceride level at 374 umol/kg/day administered through diet for 4 days; type: functional; settings: 96 h; in short: as §2
[5] = test system: Rattus norvegicus; assay: Hypolipidemic activity in Wistar rat assessed as reduction in plasma cholesterol level at 374 umol/kg/day administered through diet for 4 days; type: functional; settings: 96 h
In short: (§4)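 Young male Wistar rats, 170-190 g at start, in groups of six, given compound mixed into Purina Lab Chow ad libitum for 4 or 10 days as stated. Daily dose was calculated from food consumption and body weight. Plasma was taken by cardiac puncture at the end and cholesterol measured by automated procedure. Results are % reduction versus a concurrent untreated control group, with Student's t test.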

[6] = test system: Rattus norvegicus; assay: Increase in liver weight in Wistar rat at 374 umol/kg/day administered through diet for 4 days; type: ADME, organism-based; settings: in vivo, po, 96 h; in short: as §3
[7] = test system: Rattus norvegicus; assay: Hypolipidemic activity in Wistar rat assessed as reduction in plasma triglyceride level at 606 umol/kg/day administered through diet for 10 days; type: functional; settings: 240 h
[8] = test system: Rattus norvegicus; assay: Hypolipidemic activity in Wistar rat assessed as reduction in plasma cholesterol level at 606 umol/kg/day administered through diet for 10 days; type: functional; settings: 240 h; in short: as §2
[9] = test system: Rattus norvegicus; assay: Increase in liver weight in Wistar rat at 606 umol/kg/day administered through diet for 10 days; type: ADME, organism-based; settings: in vivo, po, 240 h
[10] = test system: Rattus norvegicus; assay: Hypolipidemic activity in Wistar rat assessed as reduction in plasma triglyceride level at 482 umol/kg/day administered through diet for 4 days; type: functional; settings: 96 h; in short: as §2
[11] = test system: Rattus norvegicus; assay: Hypolipidemic activity in Wistar rat assessed as reduction in plasma cholesterol level at 482 umol/kg/day administered through diet for 4 days; type: functional; settings: 96 h; in short: as §1
[12] = test system: Rattus norvegicus; assay: Increase in liver weight in Wistar rat at 482 umol/kg/day administered through diet for 4 days; type: ADME, organism-based; settings: in vivo, po, 96 h; in short: as §3
[13] = test system: Rattus norvegicus; assay: Hypolipidemic activity in Wistar rat assessed as reduction in plasma cholesterol level at 471 umol/kg/day administered through diet for 4 days; type: functional; settings: 96 h; in short: as §1
[14] = test system: Rattus norvegicus; assay: Hypolipidemic activity in Wistar rat assessed as reduction in plasma triglyceride level at 471 umol/kg/day administered through diet for 4 days; type: functional; settings: 96 h
[15] = test system: Rattus norvegicus; assay: Increase in liver weight in Wistar rat at 471 umol/kg/day administered through diet for 4 days; type: ADME, organism-based; settings: in vivo, po, 96 h
[16] = test system: Rattus norvegicus; assay: Hypolipidemic activity in Wistar rat assessed as reduction in plasma triglyceride level at 499 umol/kg/day administered through diet for 4 days; type: functional; settings: 96 h; in short: as §2
[17] = test system: Rattus norvegicus; assay: Hypolipidemic activity in Wistar rat assessed as reduction in plasma cholesterol level at 499 umol/kg/day administered through diet for 4 days; type: functional; settings: 96 h; in short: as §1
[18] = test system: Rattus norvegicus; assay: Increase in liver weight in Wistar rat at 499 umol/kg/day administered through diet for 4 days; type: ADME, organism-based; settings: in vivo, po, 96 h; in short: as §3
[19] = test system: Rattus norvegicus; assay: Hypolipidemic activity in Wistar rat assessed as reduction in plasma cholesterol level at 489 umol/kg/day administered through diet for 4 days; type: functional; settings: 96 h; in short: as §1
[20] = test system: Rattus norvegicus; assay: Hypolipidemic activity in Wistar rat assessed as reduction in plasma triglyceride level at 489 umol/kg/day administered through diet for 4 days; type: functional; settings: 96 h
[21] = test system: Rattus norvegicus; assay: Hypolipidemic activity in Wistar rat assessed as reduction in plasma triglyceride level at 439 umol/kg/day administered through diet for 10 days; type: functional; settings: 240 h; in short: as §2
[22] = test system: Rattus norvegicus; assay: Hypolipidemic activity in Wistar rat assessed as reduction in plasma cholesterol level at 439 umol/kg/day administered through diet for 10 days; type: functional; settings: 240 h; in short: as §1
[23] = test system: Rattus norvegicus; assay: Increase in liver weight in Wistar rat at 439 umol/kg/day administered through diet for 10 days; type: ADME, organism-based; settings: in vivo, po, 240 h; in short: as §3
[24] = test system: Rattus norvegicus; assay: Hypolipidemic activity in Wistar rat assessed as reduction in plasma triglyceride level at 430 umol/kg/day administered through diet for 4 days; type: functional; settings: 96 h; in short: as §2
[25] = test system: Rattus norvegicus; assay: Hypolipidemic activity in Wistar rat assessed as reduction in plasma cholesterol level at 430 umol/kg/day administered through diet for 4 days; type: functional; settings: 96 h; in short: as §1
[26] = test system: Rattus norvegicus; assay: Increase in liver weight in Wistar rat at 430 umol/kg/day administered through diet for 4 days; type: ADME, organism-based; settings: in vivo, po, 96 h; in short: as §3
[27] = test system: Rattus norvegicus; assay: Increase in cholesterol level in Wistar rat liver at 430 umol/kg/day administered through diet for 4 days; type: ADME, organism-based; settings: in vivo, po, 96 h
In short: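 Male Wistar rats (170-190 g), six per group, given compound by admixture to lab chow ad libitum for 4 or 10 days, dose derived from food intake. Liver cholesterol determined by automated procedure, expressed as mg/g wet tissue, compared with an untreated control group by Student's t test.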

[28] = test system: Rattus norvegicus; assay: Hypolipidemic activity in Wistar rat assessed as reduction in plasma triglyceride level at 491 umol/kg/day administered through diet for 4 days; type: functional; settings: 96 h
[29] = test system: Rattus norvegicus; assay: Hypolipidemic activity in Wistar rat assessed as reduction in plasma cholesterol level at 491 umol/kg/day administered through diet for 4 days; type: functional; settings: 96 h; in short: as §1
[30] = test system: Rattus norvegicus; assay: Increase in liver weight in Wistar rat at 491 umol/kg/day administered through diet for 4 days; type: ADME, organism-based; settings: in vivo, po, 96 h
[31] = test system: Rattus norvegicus; assay: Hypolipidemic activity in Wistar rat assessed as reduction in plasma triglyceride level at 480 umol/kg/day administered through diet for 4 days; type: functional; settings: 96 h
[32] = test system: Rattus norvegicus; assay: Hypolipidemic activity in Wistar rat assessed as reduction in plasma cholesterol level at 480 umol/kg/day administered through diet for 4 days; type: functional; settings: 96 h; in short: as §1
[33] = test system: Rattus norvegicus; assay: Increase in liver weight in Wistar rat at 480 umol/kg/day administered through diet for 4 days; type: ADME, organism-based; settings: in vivo, po, 96 h
[34] = test system: Rattus norvegicus; assay: Hypolipidemic activity in Wistar rat assessed as reduction in plasma triglyceride level at 411 umol/kg/day administered through diet for 10 days; type: functional; settings: 240 h
[35] = test system: Rattus norvegicus; assay: Hypolipidemic activity in Wistar rat assessed as reduction in plasma cholesterol level at 411 umol/kg/day administered through diet for 10 days; type: functional; settings: 240 h; in short: as §4

Structure (SMILES): CCCCCCCCCCCCCCOc1ccc(C(=O)OCC)c(O)c1
- inhibition in vivo at 439 µmol/kg [1]: 0%
- inhibition in vivo at 439 µmol/kg [2]: 0%
- Activity [3]: 1%

Structure (SMILES): CCCCCCCCCCCCCCCCOc1ccc(C(=O)CCC(=O)O)cc1
- inhibition in vivo at 374 µmol/kg [4]: 42%
- inhibition in vivo at 374 µmol/kg [5]: 15%
- Activity [6]: 0%

Structure (SMILES): CCCCCCc1ccc(C(=O)CC(=O)OC)cc1
- inhibition in vivo at 606 µmol/kg [7]: 35%
- inhibition in vivo at 606 µmol/kg [8]: 2%
- Activity [9]: 2%

Structure (SMILES): CCCCCCCCCCCCCCOc1ccc(C(N)=O)o1
- inhibition in vivo at 482 µmol/kg [10]: 14%
- inhibition in vivo at 482 µmol/kg [11]: 0%
- Activity [12]: 7%

Structure (SMILES): CCCCCCCCCCCCCCOc1ccc(C(=O)O)c(C)c1
- inhibition in vivo at 471 µmol/kg [13]: 6%
- inhibition in vivo at 471 µmol/kg [14]: 27%
- Activity [15]: 5%

Structure (SMILES): CCCCCCCCCCCCCCOc1ccc(C(C)=O)o1
- inhibition in vivo at 499 µmol/kg [16]: 21%
- inhibition in vivo at 499 µmol/kg [17]: 0%
- Activity [18]: 0%

Structure (SMILES): CCCCCCCCCCCC(=O)Nc1ccc(C(=O)OCC)cc1
- inhibition in vivo at 489 µmol/kg [19]: 0%
- inhibition in vivo at 489 µmol/kg [20]: 0%

Structure (SMILES): CCCCCCCCCCCCCCOc1ccc(C(=O)CC(N)=O)cc1
- inhibition in vivo at 439 µmol/kg [21]: 3%
- inhibition in vivo at 439 µmol/kg [22]: 4%
- Activity [23]: 8%

Structure (SMILES): CCCCCCCCCCCCCCOc1ccc(/C=C/C(=O)OC)cc1
- inhibition in vivo at 430 µmol/kg [24]: 67%
- inhibition in vivo at 430 µmol/kg [25]: 28%
- Activity [26]: 3%
- Activity [27]: 18%

Structure (SMILES): CCCCCCCCCCCCCCOc1ccccc1C(=O)OC
- inhibition in vivo at 491 µmol/kg [28]: 0%
- inhibition in vivo at 491 µmol/kg [29]: 0%
- Activity [30]: 0%

Structure (SMILES): CCCCCCCCCCCCCCOc1ccc(C#N)cc1
- inhibition in vivo at 482 µmol/kg [10]: 6%
- inhibition in vivo at 482 µmol/kg [11]: 10%
- Activity [12]: 4%

Structure (SMILES): CCCCCCCCCCCCCCOc1ccc(-c2nnn[nH]2)cc1
- inhibition in vivo at 480 µmol/kg [31]: 0%
- inhibition in vivo at 480 µmol/kg [32]: 0%
- Activity [33]: 1%

Structure (SMILES): CCCCCCCCCCc1ccc(C(=O)CC(=O)OC)cc1
- inhibition in vivo at 411 µmol/kg [34]: 69%
- inhibition in vivo at 411 µmol/kg [35]: 30%
